Reference: ChEMBL document CHEMBL3588757, “Structure-based design, synthesis and biological testing of piperazine-linked bis-epipodophyllotoxin etoposide analogs” (Bioorg Med Chem, 2015)
pIC50: −log10 of the molar value.

Columns and labels:
K562 [1] = experiment: Cytotoxicity against human K562 cells assessed as cell growth inhibition after 72 hrs by MTS assay; type: functional, cell-based; conditions: K562, 72 h
K562 [2] = experiment: Relative resistance, ratio of IC50 for etoposide-resistant human K/VP.5 cells to IC50 for human K562 cells; type: functional
SNB-19 [3] = experiment: Cytotoxicity against human SNB19 cells assessed as cell growth at 50 uM by SRB assay; type: functional; conditions: read-out: Activity
UACC-62 [4] = experiment: Cytotoxicity against human UACC62 cells assessed as cell growth at 50 uM by SRB assay; type: functional; conditions: read-out: Activity
OVCAR-5 = experiment: Cytotoxicity against human OVCAR5 cells assessed as cell growth at 50 uM by SRB assay; type: functional; conditions: read-out: Activity
SR [5] = experiment: Cytotoxicity against human SR cells by SRB assay; type: functional
How it was run: (§1)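 NCI-60 panel screen; 5-dose testing giving GI50 per cell line, plus a single 10 µM one-dose test. Method details not given beyond the NCI screen.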

HOP-92 = experiment: Cytotoxicity against human HOP92 cells by SRB assay; type: functional
How it was run: (§2)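 Measured in the NCI-60 human tumour cell line panel using five-dose testing. Growth was recorded at each dose for each cell line, and a GI50 was derived for each line.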

U-251 [6] = experiment: Cytotoxicity against human U251 cells by SRB assay; type: functional; how it was run: as §1
OVCAR-8 = experiment: Cytotoxicity against human OVCAR8 cells by SRB assay; type: functional; how it was run: as §1
[7] = Cytotoxicity against human NCI-ADR-RES cells by SRB assay; type: functional; how it was run: as §1
SK-OV-3 = experiment: Cytotoxicity against human SKOV3 cells by SRB assay; type: functional; how it was run: as §1
RXF 393 = experiment: Cytotoxicity against human RXF393 cells by SRB assay; type: functional; how it was run: as §1
UO-31 [8] = experiment: Cytotoxicity against human UO31 cells by SRB assay; type: functional; how it was run: as §1
MDA-MB-468 = experiment: Cytotoxicity against human MDA-MB-468 cells by SRB assay; type: functional; how it was run: as §1
NCI-H460 [9] = experiment: Cytotoxicity against human NCI-H460 cells assessed as cell growth at 0.005 uM by SRB assay; type: functional; conditions: read-out: Activity
HCC 2998 [10] = experiment: Cytotoxicity against human HCC2998 cells assessed as cell growth at 0.005 uM by SRB assay; type: functional; conditions: read-out: Activity; how it was run: as §2
U-251 [11] = experiment: Cytotoxicity against human U251 cells assessed as cell growth at 0.005 uM by SRB assay; type: functional; conditions: read-out: Activity
NCI-H460 [12] = experiment: Cytotoxicity against human NCI-H460 cells assessed as cell growth at 0.05 uM by SRB assay; type: functional; conditions: read-out: Activity
COLO 205 = experiment: Cytotoxicity against human COLO205 cells assessed as cell growth at 0.05 uM by SRB assay; type: functional; conditions: read-out: Activity
HCC 2998 [13] = experiment: Cytotoxicity against human HCC2998 cells assessed as cell growth at 0.05 uM by SRB assay; type: functional; conditions: read-out: Activity; how it was run: as §2
MDA-MB-435 = experiment: Cytotoxicity against human MDA-MB-435 cells assessed as cell growth at 0.05 uM by SRB assay; type: functional; conditions: read-out: Activity
OVCAR-4 [14] = experiment: Cytotoxicity against human OVCAR4 cells assessed as cell growth at 0.05 uM by SRB assay; type: functional; conditions: read-out: Activity
DU-145 = experiment: Cytotoxicity against human DU145 cells assessed as cell growth at 0.05 uM by SRB assay; type: functional; conditions: read-out: Activity; how it was run: as §2
BT-549 = experiment: Cytotoxicity against human BT549 cells assessed as cell growth at 0.05 uM by SRB assay; type: functional; conditions: read-out: Activity
SR [15] = experiment: Cytotoxicity against human SR cells assessed as cell growth at 0.5 uM by SRB assay; type: functional; conditions: read-out: Activity
NCI-H23 [16] = experiment: Cytotoxicity against human NCI-H23 cells assessed as cell growth at 0.5 uM by SRB assay; type: functional; conditions: read-out: Activity
NCI-H460 [17] = experiment: Cytotoxicity against human NCI-H460 cells assessed as cell growth at 0.5 uM by SRB assay; type: functional; conditions: read-out: Activity
HCT-116 = experiment: Cytotoxicity against human HCT116 cells assessed as cell growth at 0.5 uM by SRB assay; type: functional; conditions: read-out: Activity; how it was run: as §2
SNB-19 [18] = experiment: Cytotoxicity against human SNB19 cells assessed as cell growth at 0.5 uM by SRB assay; type: functional; conditions: read-out: Activity
U-251 [19] = experiment: Cytotoxicity against human U251 cells assessed as cell growth at 0.5 uM by SRB assay; type: functional; conditions: read-out: Activity
SK-MEL-28 = experiment: Cytotoxicity against human SK-MEL-28 cells assessed as cell growth at 0.5 uM by SRB assay; type: functional; conditions: read-out: Activity
UACC-257 = experiment: Cytotoxicity against human UACC257 cells assessed as cell growth at 0.5 uM by SRB assay; type: functional; conditions: read-out: Activity
UACC-62 [20] = experiment: Cytotoxicity against human UACC62 cells assessed as cell growth at 0.5 uM by SRB assay; type: functional; conditions: read-out: Activity
A549 = experiment: Cytotoxicity against human A549/ATCC cells assessed as cell growth at 5 uM by SRB assay; type: functional; conditions: read-out: Activity
NCI-H522 = experiment: Cytotoxicity against human NCI-H522 cells assessed as cell growth at 5 uM by SRB assay; type: functional; conditions: read-out: Activity
SF-295 = experiment: Cytotoxicity against human SF295 cells assessed as cell growth at 5 uM by SRB assay; type: functional; conditions: read-out: Activity
OVCAR-4 [21] = experiment: Cytotoxicity against human OVCAR4 cells assessed as cell growth at 5 uM by SRB assay; type: functional; conditions: read-out: Activity
786-0 = experiment: Cytotoxicity against human 786-0 cells assessed as cell growth at 5 uM by SRB assay; type: functional; conditions: read-out: Activity
UO-31 [22] = experiment: Cytotoxicity against human UO31 cells assessed as cell growth at 5 uM by SRB assay; type: functional; conditions: read-out: Activity
NCI-H23 [23] = experiment: Cytotoxicity against human NCI-H23 cells assessed as cell growth at 50 uM by SRB assay; type: functional; conditions: read-out: Activity
[24] = read-out: LC50 (the source's name)
[25] = read-out: pLC50 (the source's name) (converted)

In the case of `COc1cc([C@@H]2c3cc4c(cc3[C@@H](NC(=O)CN3CCN(CCCCCCN5CCN(CC(=O)N[C@@H]6c7cc8c(cc7[C@@H](c7cc(OC)c(O)c(OC)c7)[C@H]7C(=O)OC[C@@H]76)OCO8)CC5)CC3)[C@H]3COC(=O)[C@H]23)OCO4)cc(OC)c1O`, the pIC50 (K562 [1]) was 7.39, the “Ratio IC50” value (K562 [2]) was 21.5 and the growth at 50 µM (SNB-19 [3]) was 11%. For the same compound, the growth at 50 µM (UACC-62 [4]) was -5%, the growth at 50 µM (OVCAR-5) was 10% and the GI50 (SR [5]; read-out: GI50) was 0.106 µM. It also gave a CC50 (SR [5]; [24]) of over 50 µM, a TGI (SR [5]; read-out: TGI) of over 50 µM and a GI50 (SR [5]; read-out: pGI50 (converted)) of 0.105 µM. For the same compound, the CC50 (SR [5]; [25]) was over 50.1 µM, the TGI (SR [5]; read-out: pTGI (converted)) was over 50.1 µM and the GI50 (HOP-92; read-out: GI50) was 1.55 µM. It also gave a CC50 (HOP-92; [24]) of over 50 µM, a TGI (HOP-92; read-out: TGI) of over 50 µM and a GI50 (HOP-92; read-out: pGI50 (converted)) of 1.55 µM. It also gave a CC50 (HOP-92; [25]) of over 50.1 µM, a TGI (HOP-92; read-out: pTGI (converted)) of over 50.1 µM and a GI50 (U-251 [6]; read-out: GI50) of 1.56 µM. It also gave a CC50 (U-251 [6]; [24]) of over 50 µM, a TGI (U-251 [6]; read-out: TGI) of 25.1 µM and a GI50 (U-251 [6]; read-out: pGI50 (converted)) of 1.55 µM. It also gave a CC50 (U-251 [6]; [25]) of over 50.1 µM, a TGI (U-251 [6]; read-out: pTGI (converted)) of 25.1 µM and a GI50 (OVCAR-8; read-out: GI50) of 35.7 µM. For the same compound, the CC50 (OVCAR-8; [24]) was over 50 µM, the TGI (OVCAR-8; read-out: TGI) was over 50 µM and the GI50 (OVCAR-8; read-out: pGI50 (converted)) was 35.5 µM. For the same compound, the CC50 (OVCAR-8; [25]) was over 50.1 µM, the TGI (OVCAR-8; read-out: pTGI (converted)) was over 50.1 µM and the GI50 ([7]; read-out: GI50) was over 50 µM. For the same compound, the CC50 [7, 24] was over 50 µM, the TGI ([7]; read-out: TGI) was over 50 µM and the GI50 ([7]; read-out: pGI50 (converted)) was over 50.1 µM. It also gave a CC50 [7, 25] of over 50.1 µM, a TGI ([7]; read-out: pTGI) of over 50.1 µM and a GI50 (SK-OV-3; read-out: GI50) of 3.87 µM. The CC50 (SK-OV-3; [24]) was over 50 µM, the TGI (SK-OV-3; read-out: TGI) was over 50 µM and the GI50 (SK-OV-3; read-out: pGI50 (converted)) was 3.89 µM. For the same compound, the CC50 (SK-OV-3; [25]) was over 50.1 µM, the TGI (SK-OV-3; read-out: pTGI (converted)) was over 50.1 µM and the GI50 (RXF 393; read-out: GI50) was 9.33 µM. For the same compound, the CC50 (RXF 393; [24]) was over 50 µM, the TGI (RXF 393; read-out: TGI) was over 50 µM and the GI50 (RXF 393; read-out: pGI50 (converted)) was 9.33 µM. For the same compound, the CC50 (RXF 393; [25]) was over 50.1 µM, the TGI (RXF 393; read-out: pTGI (converted)) was over 50.1 µM and the GI50 (UO-31 [8]; read-out: GI50) was over 50 µM. For the same compound, the CC50 (UO-31 [8]; [24]) was over 50 µM, the TGI (UO-31 [8]; read-out: TGI) was over 50 µM and the GI50 (UO-31 [8]; read-out: pGI50 (converted)) was over 50.1 µM. For the same compound, the CC50 (UO-31 [8]; [25]) was over 50.1 µM, the TGI (UO-31 [8]; read-out: pTGI (converted)) was over 50.1 µM and the GI50 (MDA-MB-468; read-out: GI50) was 1.72 µM. It also gave a CC50 (MDA-MB-468; [24]) of 50 µM, a TGI (MDA-MB-468; read-out: TGI) of 12.3 µM and a GI50 (MDA-MB-468; read-out: pGI50 (converted)) of 1.74 µM. For the same compound, the CC50 (MDA-MB-468; [25]) was over 50.1 µM, the TGI (MDA-MB-468; read-out: pTGI (converted)) was 12.3 µM and the growth at 0.005 µM (NCI-H460 [9]) was 100%. It also gave a growth at 0.005 µM (HCC 2998 [10]) of 104%, a growth at 0.005 µM (U-251 [11]) of 102% and a growth at 0.05 µM (NCI-H460 [12]) of 89%. The growth at 0.05 µM (COLO 205) was 99%, the growth at 0.05 µM (HCC 2998 [13]) was 104% and the growth at 0.05 µM (MDA-MB-435) was 96%. For the same compound, the growth at 0.05 µM (OVCAR-4 [14]) was 89%, the growth at 0.05 µM (DU-145) was 103% and the growth at 0.05 µM (BT-549) was 87%. It also gave a growth at 0.5 µM (SR [15]) of 22%, a growth at 0.5 µM (NCI-H23 [16]) of 95% and a growth at 0.5 µM (NCI-H460 [17]) of 35%. For the same compound, the growth at 0.5 µM (HCT-116) was 60%, the growth at 0.5 µM (SNB-19 [18]) was 66% and the growth at 0.5 µM (U-251 [19]) was 76%. For the same compound, the growth at 0.5 µM (SK-MEL-28) was 91%, the growth at 0.5 µM (UACC-257) was 108% and the growth at 0.5 µM (UACC-62 [20]) was 70%. For the same compound, the growth at 5 µM (A549) was 35%, the growth at 5 µM (NCI-H522) was 51% and the growth at 5 µM (SF-295) was 50%. The growth at 5 µM (OVCAR-4 [21]) was 64%, the growth at 5 µM (786-0) was 40% and the growth at 5 µM (UO-31 [22]) was 89%. The growth at 50 µM (NCI-H23 [23]) was -6%.
